MsrA inhibitor: bovine MsrA enzyme inhibitors, primary screen, biochemical, absorbance, HTS. Methionine sulfoxide reductase A (Bos taurus). purified bovine MsrA, absorbance read-out. inhibition, % at 15.5 µM. 0.75% of 360,000 active. AID 651718, 2012; in the data active = inhibition above about 4.5%;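 note: 0% = vehicle wells with enzyme and 100% = reference inhibitor wells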
MT1-MMP act inh: blockers of MT1-MMP proenzyme processing, primary screen, HT1080 RFP-PRO-GFP cells, GFP/RFP fluorescence. Matrix metalloproteinase-14 (Homo sapiens), P50281. GFP/RFP ratio fluorescence, overnight; percent of plate control window, DMSO zero. GFP/RFP ratio change, % at 20 µM. 0.061% of 360,000 active. AID 651647, 2012;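 active = GFP/RFP ratio change of at least 30% with cell ATP level not reduced by more than half and red fluorescence within 50% of control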
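Test system: HT1080 RFP-PRO-GFP cells; Benchmarks: DMSO and RFP-L50D-GFP cell wells; Timing: cells overnight before dosing, compound overnight, 37 °C, 5% CO2; Compound: one 20 µM compound dose with 1% DMSO; Read-out: GFP/RFP fluorescence ratio.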
DAGLB inhibitor: DAGLB lipase inhibitors, primary screen, biochemical, fluorescence, HTS; Diacylglycerol lipase-beta (Homo sapiens), Q8NCG7; HEK293T DAGLB membrane lysate, EnzChek fluorogenic substrate; inhibition, % at 5.17 µM; 0.059% of 340,000 active; AID 504411, 2011; in the data active = inhibition above about 34%;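 note: 0% = enzyme with vehicle and 100% = wells lacking enzyme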
Target sequence (Q8NCG7 whole entry, looked up): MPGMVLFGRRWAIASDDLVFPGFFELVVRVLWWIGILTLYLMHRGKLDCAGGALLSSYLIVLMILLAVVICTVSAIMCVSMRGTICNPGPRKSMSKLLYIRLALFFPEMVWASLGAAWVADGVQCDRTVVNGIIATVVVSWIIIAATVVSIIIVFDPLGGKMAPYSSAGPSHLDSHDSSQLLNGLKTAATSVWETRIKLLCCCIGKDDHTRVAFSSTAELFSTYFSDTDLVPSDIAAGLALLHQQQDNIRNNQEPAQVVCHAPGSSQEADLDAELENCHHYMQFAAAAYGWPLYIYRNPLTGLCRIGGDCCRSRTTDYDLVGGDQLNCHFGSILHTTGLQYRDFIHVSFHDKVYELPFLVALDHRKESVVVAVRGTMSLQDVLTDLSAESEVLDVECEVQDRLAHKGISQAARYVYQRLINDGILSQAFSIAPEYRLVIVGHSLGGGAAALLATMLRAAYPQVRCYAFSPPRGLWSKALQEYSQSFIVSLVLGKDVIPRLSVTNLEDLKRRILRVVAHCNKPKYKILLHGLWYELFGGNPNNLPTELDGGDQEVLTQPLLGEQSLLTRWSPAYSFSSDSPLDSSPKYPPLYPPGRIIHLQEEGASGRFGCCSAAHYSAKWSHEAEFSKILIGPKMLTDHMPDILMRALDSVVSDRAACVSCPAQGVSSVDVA
MIN6 prolif: inducers of MIN6 beta-cell proliferation, primary screen, ATP luminescence, uHTS | MIN6 cells proliferation, ATPlite luminescence, 48 h; cells starved in 0.2% serum; 100% = growth in 10% serum | proliferation, % at 10 µM | 0.29% of 330,000 active;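 active = compounds whose signal lies at least 3.5 SD above the mean of all wells on their plate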;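 note: 0% = DMSO-treated cells in low-serum medium and 100% = 10% serum control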
bovine MsrA act: bovine MsrA enzyme activators, primary screen, biochemical, absorbance, HTS | Methionine sulfoxide reductase A (Bos taurus) | purified bovine MsrA, absorbance read-out | activation, % at 10.6 µM | 0.3% of 360,000 active; in the data active = activation above about 7.5%;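 note: 0% = vehicle and 100% = reference activator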
SKN-1 block: suppressors of acrylamide-induced Pgst-4::GFP reporter in worms, primary screen, SKN-1 inhibitor project, whole organism, uHTS, GFP/RFP fluorescence ratio, strain VP596; C. elegans VP596 Pgst-4::GFP/RFP ratio, 24 h; inhibition, % at 21.8 µM; 0.49% of 360,000 active;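 active = interference check ratio from 0.5 to 1.5 plus GFP to RFP signal ratio inhibition reaching or exceeding a fixed threshold, cut at about 30% in these data, passing the limit was not always enough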
MsrA activ conf: bovine MsrA activators, retest, confirmation, biochemical, absorbance, HTS; AID 602270, 2012; purified bovine MsrA, absorbance read-out; activation, % at 10.6 µM; shares compounds with bovine MsrA act; 12% of 1,000 active; in the data active = activation above about 4%;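 note: enzyme coupled to thioredoxin and thioredoxin reductase with NADPH; 0% = vehicle wells and 100% = reference activator wells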
* = called active by the depositor; nt = no result given. Compounds with a hit are over-represented: about 1.8% of the library has one in this group of screens.

SMILES | MsrA inhibitor | MT1-MMP act inh | DAGLB inhibitor | MIN6 prolif | bovine MsrA act | SKN-1 block | MsrA activ conf
O=C(N1CCOCC1)N1CCN(C(=O)N(c2ccccc2)c2ccccc2)CC1 | 2 | 1 | 0 | -1 | 7.9* | -6 | -2
CCNC(=O)N(C)[C@H]1C[C@H]2c3[nH]c4c(-c5ccc6c(c5)OCO6)cccc4c3CCN2C(=O)[C@H]1[C@H](C)O | 1 | nt | nt | nt | nt | nt | nt
COc1ccc(-c2nc3ccccc3nc2-c2ccccc2)cc1 | 1 | -3 | -6 | -4 | -5 | -2 | nt
CCCCc1nnc(NC(=O)CCS(=O)(=O)c2ccc(C)cc2)s1 | -2 | 1 | -2 | -8 | 7.8* | 13 | 2
COc1cccc(NC(=O)COC(=O)CCn2c(C)csc2=O)c1 | -1 | -2 | 0 | 1 | 9.2* | 4 | -1
CCCCc1c(-c2ccccc2OC)ncn1Cc1ccc(F)c(F)c1 | 0 | nt | nt | nt | nt | nt | nt
Nc1cc2c(cc1Cl)-c1ccc(Cl)cc1C2 | 0 | -2 | nt | nt | -3 | 30 | nt
Cc1ccc(CC2C(=O)N(c3ncccn3)C(=O)C2C)cc1 (stereo not drawn) | 0 | -2 | 0 | 1 | 20* | -11 | 2
O=C(COC(=O)c1ccc([N+](=O)[O-])s1)NC(=O)NCc1ccccc1 | 1 | 0 | 0 | -2 | 15* | 0 | 0
COc1ccc(-n2c(=O)[nH]cc(C(=O)Nc3ccc4c(c3)OCO4)c2=O)cc1OC | -1 | 3 | 2 | -1 | 12* | -11 | 0
CC(C)C[C@@H]1O[C@H](CCc2ccccc2)Cc2[nH]c(=S)[nH]c(=O)c21 | -1 | 1 | nt | nt | 10* | -3 | -1
Clc1ccc(OCc2nc(-c3ccccn3)n[nH]2)cc1 | 0 | 6 | -5 | -6 | -3 | -10 | nt
CC(=O)c1ccc(NC(=O)C2CC2c2ccccc2)cc1 (stereo not drawn) | 0 | -7 | 0 | 0 | 10* | 9 | -4
Cc1cc(N2CCN(C(=O)OC(C)(C)C)C[C@H]2C)ccc1N1CC[C@@H](O)C1 | 0 | nt | nt | nt | nt | nt | nt
Cc1ccccc1CN1[C@@H](C)[C@H](c2ccccc2)Oc2cccc(NCC(C)C)c2S1(=O)=O | 0 | nt | nt | nt | nt | nt | nt
CCn1c(SCC(=O)N2CCN(S(=O)(=O)c3ccccc3)CC2)nnc1-c1cccs1 | 1 | -1 | 1 | -3 | 9.6* | -3 | -1
Cn1cc(/C=C/C(=O)c2ccccc2)c2ccccc21 | 1 | -15 | -5 | -4 | 9.1* | -4 | -3
Cc1ccc(CC2C(=O)N(c3ccc(C)cc3)C(=O)C2C)cc1 (stereo not drawn) | 0 | 2 | -2 | -2 | 2 | 9 | nt
Nc1ccc(C(=O)NCCCCCCNC(=O)c2ccc(N)cc2)cc1 | 1 | -1 | 2 | -1 | -2 | -18 | nt
COc1cccc(-c2nc(N3CCC(C)CC3)c3ccccc3n2)c1O | 2 | -12 | -5 | -5 | 8.2* | 5 | -5
O=C(O)COc1ccc2nsnc2c1Cl | 1 | -2 | 0 | 0 | -4 | 7 | nt
CCC(=O)N1Cc2cc(C(=O)NCC(F)(F)F)nc(-c3cccc(-c4cncnc4)c3)c2[C@@H]1CCO | -2 | 2 | nt | nt | 8.2* | 4 | -5
CN(C(=O)c1ccc(N2CCCCC2)c([N+](=O)[O-])c1)C1(C)CCS(=O)(=O)C1 (stereo not drawn) | 0 | 7 | 0 | 0 | -13 | -13 | nt
Cn1c(SCc2cccc(Cl)c2)nc(C(F)(F)F)cc1=O | -1 | -1 | -9 | -4 | 8.4* | 14 | -5
O=C(N/N=C/c1ccc(O)c2ncccc12)c1cccc(Br)c1 | 3 | -39 | 9 | -5 | 15* | 1 | -1

Source: PubChem BioAssay
